Some results are limits rather than exact numbers.

What is called pKa is the pH at which an ionisable group is half protonated. A high value points to a weaker acid or stronger base. As a reminder, the Ki is the dissociation constant of the complex between target and ligand, obtained from inhibition or displacement. A lower Ki goes with higher affinity.

Data set [1] has as its system Human immunodeficiency virus 1. As to the kind of experiment: In Vitro anti HIV activity was evaluated in HIV cytopathic assay in MT-4 cells. The data set is classed as functional. Conditions: Human immunodeficiency virus 1, MT4; read-out: ED50 (the source's name). In a few lines: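 HIV cytopathic assay in MT-4 cells; protection quantified with vital dye XTT; ED50 calculated from percent cytoprotection per compound.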

The nature of data set [2]: Dissociation constant was measured. It counts as physicochemical.
Data set [3] deals with Human immunodeficiency virus type 1 protease (Human immunodeficiency virus 1, UniProt Q72874). As to the kind of experiment: Inhibitory activity against HIV protease expressed in Escherichia coli. In a few lines:
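HIV-1 protease cloned and heterologously expressed in E. coli; Ki determined by fluorometric enzyme assay.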

Data set [4] deals with Human immunodeficiency virus 1. As to the kind of experiment: Compound was evaluated for Antiviral activity against HIV-1. The note with it: read-out: ED50 (the source's name). The data set is classed as functional. Put shortly:
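HIV cytopathic assay in MT-4 cells; cell protection read out with the vital dye XTT. ED50 taken as the 50% inhibitory concentration, calculated from percent cytoprotection for each compound.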

For the compound `CNC(=O)[C@@H](NC(=O)[C@H](OCc1ccccc1)[C@H](O)[C@@H](O)[C@@H](OCc1ccccc1)C(=O)N[C@H](C(=O)NC)C(C)C)C(C)C`, the EC50 in data set [1] worked out at 1300 nM.

For `C=CCS[C@@H](C(=O)NC1c2ccccc2C[C@H]1O)[C@H](O)[C@@H](O)[C@@H](SCC=C)C(=O)N[C@H]1c2ccccc2C[C@H]1O` (stereo not given in full), the EC50 in data set [1] is more than 10000 nM. In addition, the pKa in data set [2] was 9.8. This compound also gave an inhibition constant Ki in data set [3] of 16 nM.

Regarding `CNC(=O)[C@@H](NC(=O)[C@H](Sc1ccccc1)[C@H](O)[C@@H](O)[C@@H](Sc1ccccc1)C(=O)N[C@H](C(=O)NC)C(C)C)C(C)C`, in data set [1], the EC50 was found to be 6300 nM. The pKa in data set [2] amounted to 6.6. For the same compound, in data set [3], the Ki came to 1.8 nM.

In the case of `CNC(=O)[C@@H](NC(=O)[C@H](Sc1ccccc1F)[C@H](O)[C@@H](O)[C@@H](Sc1ccccc1F)C(=O)N[C@H](C(=O)NC)C(C)C)C(C)C`, the EC50 in data set [1] amounted to 3600 nM. Moreover, in data set [2], the pKa is 6. Moreover, the Ki in data set [3] was determined as 0.57 nM.

In the case of `O=C(NC1c2ccccc2C[C@H]1O)[C@H](OCc1ccccc1)[C@H](O)[C@@H](O)[C@@H](OCc1ccccc1)C(=O)N[C@H]1c2ccccc2C[C@H]1O` (stereo not given in full), the EC50 in data set [1] came out at 96 nM.

Turning to `O=C(NC1c2ccccc2C[C@H]1O)[C@H](SCc1ccccc1)[C@H](O)[C@@H](O)[C@@H](SCc1ccccc1)C(=O)N[C@H]1c2ccccc2C[C@H]1O` (stereo not given in full), the EC50 in data set [1] stood at 1100 nM. The same compound gave a pKa in data set [2] of 9.7. Besides, affinity in data set [3] was put at a Ki of 2.8 nM.

As to `O=C(NC1c2ccccc2C[C@H]1O)[C@H](Sc1cccs1)[C@H](O)[C@@H](O)[C@@H](Sc1cccs1)C(=O)N[C@H]1c2ccccc2C[C@H]1O` (stereo not given in full), the EC50 in data set [1] was determined as 27 nM. In addition, the pKa in data set [2] amounted to 6.4. In data set [3], the inhibitory constant (Ki) amounted to 0.5 nM.

With `CNC(=O)[C@@H](NC(=O)[C@H](Sc1cccs1)[C@H](O)[C@@H](O)[C@@H](Sc1cccs1)C(=O)N[C@H](C(=O)NC)C(C)C)C(C)C`, the EC50 in data set [1] turned out to be 4200 nM. Besides, the pKa in data set [2] turned out to be 6.4. In data set [3], this compound came in with a Ki of 1 nM.

As to `O=C(NC1c2ccccc2C[C@H]1O)[C@H](Sc1ccccc1F)[C@H](O)[C@@H](O)[C@@H](Sc1ccccc1F)C(=O)N[C@H]1c2ccccc2C[C@H]1O` (stereo not given in full), the EC50 in data set [1] was 110 nM. Further, in data set [2], the pKa worked out at 6. Also, in data set [3], the Ki amounted to 2.3 nM.

On to `O=C(NC1c2ccccc2C[C@H]1O)[C@H](Sc1ccccc1)[C@H](O)[C@@H](O)[C@@H](Sc1ccccc1)C(=O)N[C@H]1c2ccccc2C[C@H]1O` (stereo not given in full), for which the EC50 in data set [1] was determined as 260 nM. Further, in data set [2], the pKa turned out to be 6.6. The compound further came in with a Ki in data set [3] of 1.8 nM.

In the case of `O=C(NC1c2ccccc2C[C@H]1O)[C@H](SCc1ccccc1F)[C@H](O)[C@@H](O)[C@@H](SCc1ccccc1F)C(=O)N[C@H]1c2ccccc2C[C@H]1O` (stereo not given in full), in data set [1], the EC50 came to 210 nM. In data set [2], this compound displayed a pKa of 9.2. In data set [3], this compound showed an inhibition constant (Ki) of 4.3 nM.

For the compound `O=C(NC1c2ccccc2C[C@H]1O)[C@H](Sc1ccccn1)[C@H](O)[C@@H](O)[C@@H](Sc1ccccn1)C(=O)N[C@H]1c2ccccc2C[C@H]1O` (stereo not given in full), in data set [1], the EC50 was more than 10000 nM. In addition, the pKa in data set [2] was 9.6. This compound also showed an inhibition constant Ki in data set [3] of 285 nM.

In the case of `CC(C)(C)NC(=O)[C@@H]1CN(Cc2cccnc2)CCN1C[C@@H](O)C[C@@H](Cc1ccccc1)C(=O)N[C@H]1c2ccccc2C[C@H]1O` [INDINAVIR], the EC50 in data set [4] amounted to 73 nM.

As to `Cc1c(O)cccc1C(=O)N[C@@H](CSc1ccccc1)[C@H](O)CN1C[C@H]2CCCC[C@H]2C[C@H]1C(=O)NC(C)(C)C` [NELFINAVIR], the EC50 in data set [4] is 56 nM.

Take `CC(C)c1nc(CN(C)C(=O)N[C@H](C(=O)N[C@@H](Cc2ccccc2)C[C@H](O)[C@H](Cc2ccccc2)NC(=O)OCc2cncs2)C(C)C)cs1` [RITONAVIR]: the EC50 in data set [4] amounted to 55 nM.

Values taken from ChEMBL document CHEMBL1134626, “Synthesis of potent C(2)-symmetric, diol-based hiv-1 protease inhibitors. Investigation of thioalkyl and thioaryl P1/P1' substituents” (J Med Chem, 2001).
